This note sets out measurements from ChEMBL document CHEMBL1128719, “The synthesis, structure-activity, and structure-side effect relationships of a series of 8-alkoxy- and 5-amino-8-alkoxyquinolone antibacterial agents” (J Med Chem, 1995).

For orientation: MIC means the lowest concentration that inhibits growth of the organism. A low value points to inhibition by little substance. In general, IC50 refers to the midpoint of a concentration-inhibition curve. Low readings indicate higher potency, high ones lower potency.

In brackets after ≈: the same amount, converted by molar mass.

One series concerns Bacteroides fragilis. Kind of series: In vitro antibacterial activity against Bacteroides fragilis BFA. The class given is functional. In short, it runs like this: (§1)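 Microtitration (microdilution) MIC determination in μg/mL against a panel of Gram-positive, Gram-negative and anaerobic organisms. Values come from duplicate or triplicate experiments and are stated accurate to ±50%.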

The test system of another series is Clostridioides difficile. Put plainly: In vitro antibacterial activity was tested for Clostridium diff CD1-1. The class given is functional.
The subject of another series is Clostridium perfringens. Put plainly: In vitro antibacterial activity against Clostridium perfringens CP 3-1. The class given is functional.
For series [1], the system named is Escherichia coli. Kind of series: In vitro antibacterial activity was tested for Escherichia coli H560. The class given is functional. In short, it runs like this: as §1
For series [2], the system named is Escherichia coli. Kind of series: In vitro antibacterial activity was tested for Escherichia coli Vogel. The class given is functional. In outline: as §1
The next series deals with Enterobacter cloacae. Put plainly: In vitro antibacterial activity was tested for Enterobacter cloacae HA2646. The class given is functional.
For another series, the system named is Klebsiella pneumoniae. Kind of series: In vitro antibacterial activity was tested for Klebsiella pneumoniae MGH-2. The class given is functional. In outline: as §1
The species named for series [3] is Mus musculus. Put plainly: (§2) Phototoxic skin reaction in depilated female CD-1 mice. In kind it is toxicity, organism-based. The settings on record: in vivo. In short, it runs like this:
(§3)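 Female CD-1 mice, depilated, given a single oral or subcutaneous dose. UVA (320–400 nm) exposure for 3 h, starting 1 h post-dose. Initial doses were 30, 100 and 300 mg/kg. PTD50 (dose giving phototoxic skin reaction in 50% of mice) derived by probit method. First day of positive reaction and no-effect dose taken from raw data.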

The species named for series [4] is Mus musculus. Described as §2. The class given is functional. In short, it runs like this:
as §3

The test system of series [5] is Peptoniphilus asaccharolyticus. Kind of series: In vitro antibacterial activity was tested for Pepto asac PA 3-1. The class given is functional. In short, it runs like this: as §1
In a further series the test system is Providencia rettgeri. Kind of series: In vitro antibacterial activity was tested for Providencia rettgeri H1771. In kind it is functional. In outline: as §1
The subject of a further series is Pseudomonas aeruginosa. Kind of series: In vitro antibacterial activity was tested for Pseudomonas aeruginosa UI-18. In kind it is functional. In outline: as §1
Series [6] deals with Staphylococcus aureus. Kind of series: In vitro antibacterial activity was tested for Staphylococcus aureus H228. In kind it is functional. In outline: as §1
Series [7] concerns Staphylococcus aureus. Put plainly: In vitro antibacterial activity was tested for Staphylococcus aureus UC-76. The class given is functional. In short, it runs like this: as §1
A further series deals with Streptococcus pneumoniae. Put plainly: In vitro antibacterial activity was tested for Streptococcus pneumoniae SV-1. In kind it is functional. In outline:
as §1

The test system of another series is Streptococcus pyogenes. Kind of series: In vitro antibacterial activity was tested for Streptococcus pyogenes C203. The class given is functional. In short, it runs like this: as §1
The next series relates to Enterococcus faecalis. Put plainly: In vitro antibacterial activity was tested for Streptococcus faecalis MGH-2. The class given is functional. In outline:
as §1

In a further series the test system is Cutibacterium acnes. Kind of series: In vitro antibacterial activity was tested for Propion acnes PA5-1. The class given is functional. In outline:
as §1

The species entered for series [8] is Mus musculus. Kind of series: Phototoxic skin reaction in depilated female CD-1 mice. In kind it is functional. In outline: as §3
Series [9] deals with V79. Kind of series: (§4) Clonogenic cytotoxicity against Chinese hamster V-79 cells. The class given is functional, cell-based. The following applies: Cricetulus griseus.
The subject of series [10] is V79. The description is as §4. The class given is functional, cell-based. The following applies: Cricetulus griseus. In outline: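 Chinese hamster V-79 cells grown overnight, then exposed to drug 3 h at 37 °C; drug medium replaced with fresh medium, cells incubated 5 days and scored for colony formation. IC50 (μg/mL) taken as concentration inhibiting colony formation by 50% versus control.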
The source holds these as a separate data set.

With `COc1c(N2CC(C)NC(C)C2)c(F)cc2c(=O)c(C(=O)O)cn(C3CC3)c12` (stereo not given), the MIC was found to be 0.8 µg/mL (≈ 2.05 µM) in the series with Bacteroides fragilis; 3.1 µg/mL (≈ 7.96 µM) against Clostridioides difficile; 0.4 µg/mL (≈ 1.03 µM) in the series with Clostridium perfringens; 0.05 µg/mL (≈ 0.128 µM) in the series with Escherichia coli [1]; 0.1 µg/mL (≈ 0.257 µM) in the series with Escherichia coli [2]; 0.1 µg/mL (≈ 0.257 µM) in the series with Enterobacter cloacae. Further, the MIC came out at 0.2 µg/mL (≈ 0.514 µM) in the series on Klebsiella pneumoniae; 0.8 µg/mL (≈ 2.05 µM) in [5]; 0.8 µg/mL (≈ 2.05 µM) against Providencia rettgeri; 3.1 µg/mL (≈ 7.96 µM) against Pseudomonas aeruginosa; 0.1 µg/mL (≈ 0.257 µM) against Staphylococcus aureus [6]; 0.05 µg/mL (≈ 0.128 µM) with Staphylococcus aureus [7]. Further, the minimum inhibitory concentration (MIC) stood at 0.1 µg/mL (≈ 0.257 µM) against Streptococcus pneumoniae, 0.1 µg/mL (≈ 0.257 µM) against Streptococcus pyogenes, 0.2 µg/mL (≈ 0.514 µM) against Enterococcus faecalis and 0.4 µg/mL (≈ 1.03 µM) in the series on Cutibacterium acnes. The PTD50 in the series listed under Mus musculus [3] is on record as more than 100 mg. Moreover, the No effect dose in the series filed under Mus musculus [4] is 100 mg.

`C[C@@H]1CN(c2c(F)cc3c(=O)c(C(=O)O)cn(C4CC4)c3c2F)C[C@H](C)N1`: the MIC against Bacteroides fragilis stood at 1.6 µg/mL (≈ 4.24 µM); against Clostridioides difficile, 3.1 µg/mL (≈ 8.21 µM); in the series with Clostridium perfringens, 0.2 µg/mL (≈ 0.53 µM); in [5], 1.6 µg/mL (≈ 4.24 µM); against Cutibacterium acnes, 0.8 µg/mL (≈ 2.12 µM). This compound also showed a PTD50 in the series filed under Mus musculus [3] of 55 mg. Further, the No effect dose in the series listed under Mus musculus [4] is 30 mg.

As for `CCOc1c(N2CCC(C)(CN)C2)c(F)cc2c(=O)c(C(=O)O)cn(C3CC3)c12` (stereo not given), the MIC was determined as 1.6 µg/mL (≈ 3.97 µM) with Bacteroides fragilis; 3.1 µg/mL (≈ 7.68 µM) against Clostridioides difficile; 0.8 µg/mL (≈ 1.98 µM) against Clostridium perfringens; 0.2 µg/mL (≈ 0.496 µM) with Escherichia coli [1]; 0.2 µg/mL (≈ 0.496 µM) against Escherichia coli [2]; 0.2 µg/mL (≈ 0.496 µM) against Enterobacter cloacae. For the same compound, the MIC was 0.4 µg/mL (≈ 0.991 µM) in the series on Klebsiella pneumoniae; 0.8 µg/mL (≈ 1.98 µM) in series [5]; 0.8 µg/mL (≈ 1.98 µM) with Providencia rettgeri; 1.6 µg/mL (≈ 3.97 µM) against Pseudomonas aeruginosa; 0.05 µg/mL (≈ 0.124 µM) in the series on Staphylococcus aureus [6]; 0.013 µg/mL (≈ 0.0322 µM) with Staphylococcus aureus [7]. For the same compound, the MIC with Streptococcus pneumoniae came to 0.1 µg/mL (≈ 0.248 µM); with Streptococcus pyogenes it was 0.1 µg/mL (≈ 0.248 µM); in the series on Enterococcus faecalis it was 0.1 µg/mL (≈ 0.248 µM); in the series on Cutibacterium acnes, 3.1 µg/mL (≈ 7.68 µM). The PTD50 in the series listed under Mus musculus [3] is listed as more than 100 mg. The No effect dose in the series filed under Mus musculus [8] is reported as 100 mg. In addition, in the series on V79 [9], half-maximal inhibition (IC50) required 140 µg/mL (≈ 347 µM).

As for `CC1(CN)CCN(c2c(F)cc3c(=O)c(C(=O)O)cn(C4CC4)c3c2Cl)C1` (stereo not given), the MIC came to 0.05 µg/mL (≈ 0.127 µM) against Bacteroides fragilis; 0.2 µg/mL (≈ 0.508 µM) in the series with Clostridioides difficile; 0.05 µg/mL (≈ 0.127 µM) in the series on Clostridium perfringens; 0.2 µg/mL (≈ 0.508 µM) in series [5]; 0.2 µg/mL (≈ 0.508 µM) in the series with Cutibacterium acnes. For the same compound, the PTD50 in the series filed under Mus musculus [3] is recorded as less than 30 mg. Further, in the series listed under Mus musculus [8], the No effect dose is less than 30 mg. The compound further gave an IC50 with V79 [9] of 8.6 µg/mL (≈ 21.8 µM).

For the compound `CC1(CN)CCN(c2c(F)cc3c(=O)c(C(=O)O)cn(C4CC4)c3c2F)C1` (stereo not given), the MIC against Bacteroides fragilis is 0.4 µg/mL (≈ 1.06 µM); in the series with Clostridioides difficile it was 1.6 µg/mL (≈ 4.24 µM); against Clostridium perfringens it was 0.1 µg/mL (≈ 0.265 µM); in [5], 0.4 µg/mL (≈ 1.06 µM); against Cutibacterium acnes it was 0.4 µg/mL (≈ 1.06 µM). In the series listed under Mus musculus [3], this compound displayed a PTD50 of less than 30 mg. For the same compound, the No effect dose in the series filed under Mus musculus [8] is less than 30 mg. In the series on V79 [9], this compound displayed an IC50 of 7.7 µg/mL (≈ 20.4 µM).

As for `NC1CCN(c2c(F)cc3c(=O)c(C(=O)O)cn(C4CC4)c3c2Cl)C1` (stereo not given) [CLINAFLOXACIN], the MIC against Bacteroides fragilis was found to be 0.1 µg/mL (≈ 0.273 µM); with Clostridioides difficile it was 0.4 µg/mL (≈ 1.09 µM); with Clostridium perfringens it was 0.1 µg/mL (≈ 0.273 µM); in the series on Escherichia coli [1] it was 0.006 µg/mL (≈ 0.0164 µM); against Escherichia coli [2], 0.013 µg/mL (≈ 0.0355 µM); against Enterobacter cloacae, 0.025 µg/mL (≈ 0.0683 µM). Besides, the MIC against Klebsiella pneumoniae was determined as 0.025 µg/mL (≈ 0.0683 µM); in series [5], 0.4 µg/mL (≈ 1.09 µM); in the series with Providencia rettgeri, 0.025 µg/mL (≈ 0.0683 µM); in the series with Pseudomonas aeruginosa, 0.05 µg/mL (≈ 0.137 µM); with Staphylococcus aureus [6] it was 0.05 µg/mL (≈ 0.137 µM); with Staphylococcus aureus [7], 0.013 µg/mL (≈ 0.0355 µM). Moreover, the minimal inhibitory concentration (MIC) was 0.05 µg/mL (≈ 0.137 µM) against Streptococcus pneumoniae, 0.05 µg/mL (≈ 0.137 µM) with Streptococcus pyogenes, 0.05 µg/mL (≈ 0.137 µM) with Enterococcus faecalis and 0.2 µg/mL (≈ 0.547 µM) against Cutibacterium acnes. The PTD50 in the series filed under Mus musculus [3] is 23 mg. The No effect dose in the series listed under Mus musculus [4] is reported as 18 mg.

In the case of `NCC1CCCN(c2c(F)c(N)c3c(=O)c(C(=O)O)cn(C4CC4)c3c2F)C1` (stereo not given), the MIC in the series on Escherichia coli [1] came to 0.025 µg/mL (≈ 0.0637 µM); against Escherichia coli [2] it was 0.05 µg/mL (≈ 0.127 µM); with Enterobacter cloacae it was 0.05 µg/mL (≈ 0.127 µM); against Klebsiella pneumoniae, 0.1 µg/mL (≈ 0.255 µM); in the series on Providencia rettgeri, 0.2 µg/mL (≈ 0.51 µM); against Pseudomonas aeruginosa, 0.8 µg/mL (≈ 2.04 µM). The MIC in the series with Staphylococcus aureus [6] was found to be 0.025 µg/mL (≈ 0.0637 µM); against Staphylococcus aureus [7], 0.003 µg/mL (≈ 0.00765 µM); against Streptococcus pneumoniae, 0.003 µg/mL (≈ 0.00765 µM); against Streptococcus pyogenes it was 0.13 µg/mL (≈ 0.331 µM); against Enterococcus faecalis it was 0.013 µg/mL (≈ 0.0331 µM). The compound also registered an IC50 with V79 [10] of 38 µg/mL (≈ 96.8 µM).
